Source: PubChem (several laboratories)
An excerpt weighted towards active compounds, which were near 2.5% of everything screened.
NR2E3 ag-1: agonists of human nuclear receptor NR2E3; Q9Y5X4; GST-NR2E3/biotin-RetCOR TR-FRET, 1536-well; actives 0.12% (n = 320,000); inhibition of corepressor binding, % at 4.78 µM; AID 2300;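 active = percent inhibition above the cutoff of mean plus 3 SD of all tested compounds, set per screening campaign, cut at about 20% in these data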;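 note: 0% = DMSO wells and 100% = biotin wells as full block of FRET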
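Assay system: NR2E3–RetCOR corepressor complex. Quantity: 1.35 nM GST-NR2E3. Buffer or medium: pH 7.5 Tris-based buffer. Reagent: biotinylated RetCOR corepressor at 7 nM final. Schedule: 5 h at 4 °C. Detection: TR-FRET, emission read at 617 and 671 nm. Replicates: one well per compound, singlicate testing.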
NadD block: blocks S. aureus nicotinate mononucleotide adenylyltransferase; AID 602399; purified NadD enzyme, colorimetric absorbance read-out; actives 0.78% (n = 360,000); inhibition, % at 20 µM; in the data active = inhibition above about 26%
MsrA inhibitor: inhibitors of bovine MsrA; purified bovine MsrA, absorbance read-out; inhibition, % at 15.5 µM; AID 651718; actives 0.75% (n = 360,000);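 note: 0% = vehicle wells with enzyme and 100% = reference inhibitor wells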
NR2E3 ag-2: activates human NR2E3 receptor. Q9Y5X4. CHO-S Gal4-NCOR/VP16-NR2E3 two-hybrid, luciferase. inhibition of corepressor binding, % at 3.98 µM. actives 0.35% (n = 360,000);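 active = inhibition above the mean of all tested compounds plus 3 SD, cut at about 70% in these data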;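 note: 0% = DMSO with NR2E3 transfected cells and 100% = cells lacking NR2E3 construct; higher means lower luciferase signal from less NR2E3 corepressor binding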
GalR3 antag: blocks the human galanin receptor 3. O60755. HEK293 GalR3-CNG cAMP membrane potential fluorescence; galR3 body fused to GalR1 C-terminus. inhibition, % at 3 µM. actives 0.44% (n = 360,000);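 active = inhibition above the screen-wide average plus 3 SD, cut at about 13% in these data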;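 note: forskolin and galanin both at EC90 stimulate the cells; cAMP rise reported by CNG channel membrane potential dye signal; 0% = forskolin plus galanin with DMSO and 100% = forskolin alone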
Target sequence (O60755 1-299 limits assumed): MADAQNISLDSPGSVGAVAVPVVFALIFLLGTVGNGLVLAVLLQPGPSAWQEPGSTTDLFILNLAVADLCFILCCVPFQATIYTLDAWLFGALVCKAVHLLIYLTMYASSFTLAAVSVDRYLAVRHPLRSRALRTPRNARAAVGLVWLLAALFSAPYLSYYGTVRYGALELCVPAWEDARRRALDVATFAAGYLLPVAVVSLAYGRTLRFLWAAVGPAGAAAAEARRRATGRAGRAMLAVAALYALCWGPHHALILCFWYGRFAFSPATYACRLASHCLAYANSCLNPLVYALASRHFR
MsrA act: activators of bovine methionine sulfoxide reductase A; purified bovine MsrA, absorbance read-out; activation, % at 10.6 µM; actives 0.3% (n = 360,000); AID 602163; in the data active = activation above about 7.5%;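 note: 0% = vehicle and 100% = reference activator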
MsrA inh confirm: bovine MsrA inhibition, confirmed. inhibition, % at 15.5 µM. actives 41% (n = 2,300). shares compounds with MsrA inhibitor. purified bovine MsrA, absorbance read-out;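 note: coupled to thioredoxin reductase with NADPH and selenocystamine and DMSO as substrate; 0% = vehicle only and 100% = full effect of reference inhibitor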
Numbers without * were called inactive; nt = not tested or not shown. Cut-off read from the data, not from the text of the source, unless noted: active = inhibition above about 4.5%; inactive = the rest.

SMILES	NR2E3 ag-1	NadD block	MsrA inhibitor	NR2E3 ag-2	GalR3 antag	MsrA act	MsrA inh confirm
CCc1cc(C(=O)c2ccc(Br)cc2)c(NC(=O)CN(CC)CC)s1	5	13	0	-12	-3	-5	nt
O=c1oc2ccc([N+](=O)[O-])cc2c(N2CCOCC2)c1[N+](=O)[O-]	6	nt	5.1*	nt	-6	nt	1
CCCCNC(=O)c1ccc(N2CCOCC2)c(NS(=O)(=O)c2ccc(OC)cc2)c1	1	2	3	-8	-7	-4	nt
COc1ccc(CC(=O)N(C)Cc2cccc(OC)c2OC)cc1S(=O)(=O)N1CCOCC1	0	9	-1	9	-1	-7	nt
COc1ccc(-n2nnc3c(SC(C(C)=O)C(=O)N(C)C)ncnc32)cc1 (stereo not given)	-4	8	5.4*	-16	-3	-5	3
COc1ccc(S(=O)(=O)N(C)[C@H]2C[C@H]3c4cc(-c5ccccc5)ccc4CCN3C(=O)[C@H]2[C@H](C)O)cc1	nt	6	0	7	-6	1	nt
Cc1cccc(NC2=C(NC(=O)c3ccccc3)C(=O)c3ccccc3C2=O)c1	-8	-1	2	18	9	2	nt
Nc1ccc2cc3ccccc3cc2c1	nt	12	1	-60	5	-2	nt
CCn1c(O)c(/C=N/N=C2CCCC2)c2ccc(C3=NNC(=O)CC3)cc21	-2	-1	0	7	-1	-1	nt
CC1CC(C)CN(CCCNC(=O)c2cn(C)c3ccc(S(=O)(=O)N4CCCC4)cc3c2=O)C1 (stereo not given)	3	-1	1	17	-1	-9	nt
Cc1cc(C)n(CCNC(=O)c2cc(COc3ccc4ncccc4c3)on2)n1	4	-6	-1	30	-5	-8	nt
COc1ccc(-c2cc(=O)oc3c(C)c(OC(=O)c4cccs4)ccc23)cc1	0	3	0	-59	2	0	nt
C#Cc1cccc(Nc2nc(NCCOC)nc3ccsc23)c1	nt	6	12*	27	-6	-4	11*
CC1C[N+](=C2C=C(N3CCOCC3)CC(C)(C)C2)CC(C)O1 (stereo not given)	0	15	11*	12	-4	-13	6.7*
Cc1cc(=O)[nH]c(N/N=C/c2ccc(N(C)C)cc2)n1	-13	-4	7.6*	-17	3	-5	6.2*
CCOC(=O)C(/C=C(\C#N)C(=O)OCC)=C(/N)N1CCN(c2ccccc2)CC1	6	-6	6.8*	2	-2	-3	5.3*
CC(C)NC(=O)C1(C)Cc2c(-c3ccc(C(N)=O)cc3)ccnc2O1 (stereo not given)	nt	3	0	-8	-7	1	nt
Cc1ccc(Sc2ccc([N+](=O)[O-])cc2[N+](=O)[O-])nc1	-2	-5	4.8*	5	0	-2	3
O=C(NCCc1ccccc1)C1CC(=O)N(C2CCCCCC2)C1 (stereo not given)	1	6	-1	17	-3	-2	nt
O=C(CCN1C(=O)/C(=C/c2ccc(F)cc2)SC1=S)NC1C=CS(=O)(=O)C1 (stereo not given)	-5	-5	0	-7	-3	-2	nt
CCN(c1ccccc1C)S(=O)(=O)c1nnc(NC(=O)c2ccco2)s1	12	1	3	0	2	-3	nt
Cc1ccccc1NC(=O)NCc1ccc2c(c1)OCO2	0	2	0	-29	-4	-4	nt
CCOc1cc(/C=C2/NC(=O)NC2=O)cc(Br)c1OCc1ccc(C(=O)O)cc1	2	7	6.2*	-4	-3	-6	2
Cc1c(O)ccc2c(-c3ccccc3)cc(=O)oc12	2	-20	41*	27	-8	-6	35*
C=CCn1c(SCC(=O)Nc2cc(OC)c(NC(=O)c3ccco3)cc2OC)nnc1-c1ccncc1	3	4	4.7*	-28	3	-5	2
SMILES	NR2E3 ag-1	NadD block	MsrA inhibitor	NR2E3 ag-2	GalR3 antag	MsrA act	MsrA inh confirm
Oc1[nH]c2ccccc2c1C1=NCCCC1	-4	3	4.9*	-10	6	2	4
COC(=O)c1cc(S(=O)(=O)N2CCC(c3ccccc3)C2)c[nH]1 (stereo not given)	3	-4	0	33	-10	-4	nt
N#Cc1cn(-c2ccccc2)nc1-c1ccco1	-3	9	5.2*	-31	-3	-6	4
CCOC(=O)C1(Cc2ccc(OC)cc2)CCN(S(C)(=O)=O)CC1	-2	-4	0	-31	-8	-4	nt
Cc1[nH]c(=S)c(C#N)c(C)c1C(=O)Nc1ccccc1	8	4	1	12	0	-7	nt
CC1(C)C2CCC(CN=C(N)CSS(=O)(=O)O)C1C2 (stereo not given)	nt	4	21*	28	1	-9	8.8*
Cn1cc(C(=O)N/N=C/C(Br)=C/c2ccccc2)ccc1=O	-3	10	6.7*	5	-8	-7	5.7*
Cc1cc(C(=O)N/N=C/c2cccn2C)n[nH]1	0	-3	3	-1	-2	-4	nt
N#CCCN(Cc1ccccc1)C(CCc1ccccc1)C(=O)NC1CCCCC1 (stereo not given)	nt	-3	2	-10	-7	1	nt
CCCc1ccc(-c2c(C)sc(N)c2C#N)cc1	5	-4	5.3*	-7	-3	-3	-1
O=c1[nH]c(=S)[nH]cc1S(=O)(=O)c1cccc(Cl)c1	nt	2	5.8*	-19	-4	3	3
O=C(N/N=C/C(Cl)=C/c1ccccc1)c1ccncc1	1	-2	4.9*	11	-6	-4	4
COc1ccc(-c2cc(C(F)F)nc(-n3nc(C)cc3C)n2)cc1	-1	1	15*	-17	-7	-3	16*
O=C(Cn1ccc(C(F)(F)F)n1)N/N=C/c1ccc(N2CCOCC2)cc1	0	-1	5.2*	4	0	-4	4
N#Cc1c(-c2ccc(Cl)cc2)c(C#N)c(=O)n(N)c1N	3	1	4.9*	-10	2	-4	3
COc1cc(/C=C/C(=O)Oc2coc(CSc3ncccn3)cc2=O)cc(OC)c1OC	3	-3	0	6	-6	-6	nt
O=C(O)c1ccc(/C=N/NC(=O)c2cc3ccccc3cc2O)cc1	nt	3	5.0*	-38	-3	-8	3
CCOC(=O)N1CCN(C(=O)c2cc3ccccc3o2)CC1	3	2	0	0	-9	-2	nt
COC(=O)CSc1nc(C)c(C)c(C)c1C(N)=O	0	-1	1	4	4	-1	nt
Cc1ccc(C2=C(O)c3ccccc3C(=O)C2=O)cc1	-6	2	0	-30	-6	-2	nt
CCCNC(=S)N(Cc1ccccc1)Cc1nc2ccccc2c(=O)[nH]1	0	-2	47*	-33	6	-7	-1
COC(=O)c1oc2ccc(Cl)cc2c1-n1cccc1	0	-4	0	-22	-1	-2	nt
